Experimental data published in ChEMBL document CHEMBL1133105, “Antimalarial, antitrypanosomal, and antileishmanial activities and cytotoxicity of bis(9-amino-6-chloro-2-methoxyacridines): influence of the linker” (J Med Chem, 2000).

Columns and labels:
Leishmania infantum [1] = assay: Percentage of activity against Leishmania infantum 6.25 uM; format: functional
Method in brief: (§1)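 Starch-stimulated mouse peritoneal macrophages, 30 000/well, infected after 24 h with spleen-derived L. infantum amastigotes (10:1) together with 2-fold drug dilutions (12.5–1.56 µM). Incubated 7 days at 37 °C, 5% CO2. Wright-stained slides scored microscopically as % reduction of total parasite load or of infected macrophages. Uninfected treated cultures judged microscopically for macrophage toxicity.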

Leishmania infantum [2] = assay: Percentage of activity against Leishmania infantum at 1.56 uM; format: functional; method in brief: as §1
Leishmania infantum [3] = assay: In Vitro evaluation for the percentage of activity towards Leishmania infantum at 12.5 uM Concentration; format: functional; method in brief: as §1
Leishmania infantum [4] = assay: Percentage of activity against Leishmania infantum at 3.13 uM; format: functional; method in brief: as §1
MRC5 [5] = assay: Cytotoxicity on MRC-5 cells at 12.5 uM; format: functional; details: Homo sapiens
Method in brief: (§2)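 MRC-5 human diploid embryonic lung cells seeded at 5 000/well, washed after 24 h, then given 2-fold drug dilutions (25, 12.5, 6.25, 3.13 µM) in RPMI + 5% FCS, final DMSO below 0.5%. Incubated 7 days at 37 °C, 5% CO2. MTT colorimetric read-out, scored as % reduction of absorbance at 540 nm versus untreated controls.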

MRC5 [6] = assay: Cytotoxicity on MRC-5 cells at 25 uM; format: functional; details: Homo sapiens; method in brief: as §2
MRC5 [7] = assay: Cytotoxicity on MRC-5 cells at 3.13 uM; format: functional; details: Homo sapiens; method in brief: as §2
MRC5 [8] = assay: Cytotoxicity on MRC-5 cells at 6.25 uM; format: functional; details: Homo sapiens; method in brief: as §2
Plasmodium falciparum = assay: In vitro sensitivity for Plasmodium falciparum FcB1R; format: functional, organism-based
Method in brief: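 Asynchronous P. falciparum cultures in human erythrocytes (0.5% parasitemia, 1% haematocrit) exposed to serially diluted drug for 24 h at 37 °C. [3H]hypoxanthine (0.5 µCi/well) then added for a further 24 h. Uptake compared with drug-free controls on the same plate. IC50 taken from the concentration–response curve, averaged over independent experiments. DMSO ≤0.1%.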

Trypanosoma cruzi [9] = assay: Percentage of activity against Trypanosoma cruzi at 1.56 uM; format: functional
Method in brief: (§3)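 Mouse peritoneal macrophages, 30 000/well, infected after 24 h with about 100 000 T. cruzi trypomastigotes per well plus 2-fold drug dilutions (12.5–1.56 µM). Incubated 4 days at 37 °C, 5% CO2. Methanol-fixed, Giemsa-stained and scored microscopically as % reduction of total parasite load (free trypomastigotes plus intracellular amastigotes) versus untreated controls.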

Trypanosoma cruzi [10] = assay: Percentage of activity against Trypanosoma cruzi at 12.5 uM; format: functional; method in brief: as §3
Trypanosoma cruzi [11] = assay: Percentage of activity against Trypanosoma cruzi at 3.13 uM; format: functional; method in brief: as §3
Trypanosoma cruzi [12] = assay: Percentage of activity against Trypanosoma cruzi at 6.25 uM Concentration; format: functional; method in brief: as §3
Trypanosoma brucei [13] = assay: Percentage of activity against Trypanosoma brucei at 6.25 uM; format: functional
Method in brief: (§4)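 Bloodstream-form T. brucei in HMI-9 medium, 10 000 parasites/well, exposed to 12.5, 6.25, 3.13 and 1.56 µM drug for 4 days. Read-out is % inhibition of parasite multiplication. Macrophage toxicity judged on mouse primary peritoneal macrophages.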

Trypanosoma brucei [14] = assay: Percentage of activity against Trypanosoma brucei at 12.5 uM; format: functional; method in brief: as §4
Trypanosoma brucei [15] = assay: Percentage of activity against Trypanosoma brucei at 1.56 uM; format: functional; method in brief: as §4
Trypanosoma brucei [16] = assay: Percentage of activity against Trypanosoma brucei at 3.13 uM; format: functional; method in brief: as §4
Leishmania infantum [17] = assay: In Vitro evaluation for the percentage of activity towards Leishmania infantum at 3.13 uM Concentration; Toxic upon mouse primary peritoneal macrophages; format: functional, organism-based; method in brief: as §1
Leishmania infantum [18] = assay: Percentage of activity against Leishmania infantum at 6.25 uM; Toxic upon mouse primary peritoneal macrophages; format: functional, organism-based; method in brief: as §1
Leishmania infantum [19] = assay: Percentage of activity against Leishmania infantum at 12.5 uM Concentration; Toxic upon mouse primary peritoneal macrophages; format: functional, organism-based; method in brief: as §1
Trypanosoma cruzi [20] = assay: Percentage of activity against Trypanosoma cruzi at 12.5 uM; Toxic upon mouse primary peritoneal macrophages; format: functional, organism-based; method in brief: as §3
Trypanosoma cruzi [21] = assay: In Vitro evaluation for the percentage of activity towards Trypanosoma cruzi at 3.13 uM Concentration; Toxic upon mouse primary peritoneal macrophages; format: functional, organism-based; method in brief: as §3
Trypanosoma cruzi [22] = assay: In Vitro evaluation for the percentage of activity towards Trypanosoma cruzi at 6.25 uM Concentration; Toxic upon mouse primary peritoneal macrophages; format: functional, organism-based; method in brief: as §3

Row | Compound | Antileishmanial activity (% reduction of parasite load) (Leishmania infantum [1]) [%] | Antileishmanial activity (% reduction of parasite load) (Leishmania infantum [2]) [%] | Percent inhibition of Leishmania infantum (Leishmania infantum [3]) [%] | Percent antileishmanial activity (reduction of parasite load) (Leishmania infantum [4]) [%] | cytotoxicity at 12.5 µM (MRC5 [5]) [%] | cytotoxicity at 25 µM (MRC5 [6]) [%] | cytotoxicity at 3.13 µM (MRC5 [7]) [%] | cytotoxicity at 6.25 µM (MRC5 [8]) [%] | IC50 (Plasmodium falciparum) [nM] | Parasite load reduction (Trypanosoma cruzi [9]) [%] | T. cruzi parasite load reduction (Trypanosoma cruzi [10]) [%] | Reduction of T. cruzi parasite load (Trypanosoma cruzi [11]) [%] | Reduction of T. cruzi parasite load (Trypanosoma cruzi [12]) [%] | Inhibition of parasite multiplication (Trypanosoma brucei [13]) [%] | Inhibition of parasite multiplication (Trypanosoma brucei [14]) [%] | Percent inhibition of parasite multiplication (Trypanosoma brucei [15]) [%] | Parasite growth inhibition (Trypanosoma brucei [16]) [%] | further results
1 | COc1ccc2nc3cc(Cl)ccc3c(NCCN(CCNc3c4ccc(Cl)cc4nc4ccc(OC)cc34)C(=O)C(C)NC(=O)OC(C)(C)C)c2c1 (stereo not given) | 60 | 0 | 90 | 20 | 0 | 100 | 0 | 0 | 109 | 0 | 60 | 0 | 40 | 100 | 100 | 99 | 100 | 
2 | COc1ccc2nc3cc(Cl)ccc3c(NCCCN(CCCNc3c4ccc(Cl)cc4nc4ccc(OC)cc34)C(=O)C(CC(=O)O)NC(=O)OC(C)(C)C)c2c1 (stereo not given) | 0 | 0 | 0 | 0 | 0 | 0 | 0 | 0 | > 500 | 0 | 80 | 0 | 0 | 100 | 100 | 100 | 100 | 
3 | COc1ccc2nc3cc(Cl)ccc3c(NCCCNCCCNc3c4ccc(Cl)cc4nc4ccc(OC)cc34)c2c1 |  | 40 |  |  | 100 | 100 | 100 | 100 | 55 | 60 |  |  |  | 100 | 100 | 100 | 100 | Cytotoxicity (Leishmania infantum [17]): Toxic; Cytotoxicity (Leishmania infantum [18]): Toxic; Cytotoxicity (Leishmania infantum [19]): Toxic; Cytotoxicity (Trypanosoma cruzi [20]): Toxic; Cytotoxicity (Trypanosoma cruzi [21]): Toxic; Cytotoxicity (Trypanosoma cruzi [22]): Toxic
4 | COc1ccc2nc3cc(Cl)ccc3c(NCCCN(CCCNc3c4ccc(Cl)cc4nc4ccc(OC)cc34)C(=O)C(CC(=O)OCC3c4ccccc4-c4ccccc43)NC(=O)OC(C)(C)C)c2c1 (stereo not given) | 0 | 0 | 20 | 0 | 0 | 0 | 0 | 0 | 230 | 0 | 40 | 0 | 0 | 100 | 100 | 100 | 100 | 
5 | COc1ccc2nc3cc(Cl)ccc3c(NCCCN(CCCNc3c4ccc(Cl)cc4nc4ccc(OC)cc34)C(=O)C(COC(C)=O)NC(=O)OC(C)(C)C)c2c1 (stereo not given) | 80 | 0 | 90 | 60 | 90 | 100 | 20 | 40 | 63 | 0 | 70 | 0 | 40 | 100 | 100 | 100 | 100 | 
